Data: paper PMC12461606 (RSC Chemical Biology, 2025)

How the values were obtained:
[1] = HPLC determination of dicamba formation in water; assay type: physicochemical; settings: for % Dicamba: integration of dicamba as percentage of all peaks at 220 nm
[2] = system: A. thaliana; experiment: Herbicidal activity assay on soil-grown A. thaliana; assay type: in vivo, Arabidopsis thaliana; settings: for pre-emergent inhibition: pre-emergence treatment; for pre-emergent inhibition / post-emergent inhibition: assessed on day 16; for post-emergent inhibition: treatments three and six days after germination
Outline: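 Test compounds were applied to A. thaliana across 125 μM–2 mM, either pre-emergence or post-emergence.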

[3] = system: Wild type A. thaliana (WT); experiment: Dicamba tolerance trait test, wild type plants; assay type: in vivo, Arabidopsis thaliana; settings: sprayed at 500 μM
Outline: (§1)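 Wild-type plants or a homozygous dicamba-tolerant transgenic line (DMOc) were sprayed with test compound or the parent acid at 500 μM.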

[4] = system: transgenic line of A. thaliana, modified with a synthetic dicamba monooxygenase from Stenotrophomonas maltophilia; experiment: Dicamba tolerance trait test, dicamba-tolerant transgenic line; assay type: in vivo, Arabidopsis thaliana; settings: sprayed at 500 μM, DMOc line
Outline: as §1

Row | Molecule | % Dicamba ([1]; 1 day) [%] | % Dicamba ([1]; 7 days) [%] | % Dicamba ([1]; 28 days) [%] | relative stability to hydrolysis among glucose isomers 1–5 ([1]; HPLC) | relative post-emergent herbicidal efficacy among conjugates ([2]; post-emergence, comparison between carbohydrate conjugates (Fig. 5)) | growth effect on wild-type [3] | growth effect on dicamba-tolerant transgenic line [4] | pre-emergent inhibition ([2]; 125 μM) | post-emergent inhibition ([2]; 125 μM) | post-emergent inhibition ([2]; 500 μM) | pre-emergent inhibition ([2]; 1 mM)
1 | 6-O-dicamba-D-glucose [Compound 2] | 0.1 | 0.1 | 0.5 | most stable | most active | herbicidal | no growth symptoms | – | – | – | –
2 | COc1c(Cl)ccc(Cl)c1C(=O)O [Dicamba, 3,6-dichloro-2-methoxybenzoic acid] | – | – | – | – | – | herbicidal | no growth symptoms | weak | moderate | strong | strong
